Source: PubChem (several laboratories)
The entries come from a sample that favours hits as a whole.
S1P4 antagonist = human S1P4 receptor antagonism; inhibition, % at 4.98 µM; O95977; 220,000 compounds, 0.26% hits; AID 1510; S1P4-expressing cells, antagonist mode, reporter read-out; in the data active means inhibition above about 29%;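 further: 0% = wells stimulated with agonist and 100% = vehicle wells without agonist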
Target sequence (O95977 whole entry, looked up): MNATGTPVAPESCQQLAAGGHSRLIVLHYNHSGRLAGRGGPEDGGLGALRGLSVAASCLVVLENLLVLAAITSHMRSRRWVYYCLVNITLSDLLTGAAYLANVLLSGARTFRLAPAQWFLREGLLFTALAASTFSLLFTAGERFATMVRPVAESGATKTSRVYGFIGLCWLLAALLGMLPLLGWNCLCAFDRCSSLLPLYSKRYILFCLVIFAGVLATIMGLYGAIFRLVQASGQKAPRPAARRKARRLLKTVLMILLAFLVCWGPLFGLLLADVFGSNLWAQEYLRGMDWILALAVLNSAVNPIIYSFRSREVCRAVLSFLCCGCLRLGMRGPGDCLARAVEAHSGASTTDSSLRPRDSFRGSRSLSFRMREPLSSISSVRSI
S1P3 antag = antagonists of human S1P3 receptor; AID 485; inhibition, % at 4.98 µM; CHO S1P3 NFAT-BLA reporter, FRET fluorescence, antagonist mode; 170,000 compounds, 0.27% hits;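 active means inhibition above the plate cutoff, the mean inhibition of test wells on that plate plus 3 SD, cut at about 28% in these data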;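 further: cells challenged with S1P at its EC80 of 0.8 µM; blue over green emission ratio from cleaved BLA substrate after 4 h stimulation; 0% = S1P-stimulated wells and 100% = unstimulated DMSO-only wells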
L major viab = Leishmania major promastigote growth inhibition. Leishmania major promastigotes, resazurin fluorescence viability. inhibition, % at 10 µM. 200,000 compounds, 9% hits. AID 1063; in the data active means inhibition above about 50%;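 further: promastigotes grown with compound for 44 hours at 28 °C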
Mdm2 ligase inh = inhibitors of human Mdm2 E3 ubiquitin ligase | AID 1230 | signal enhancement, % at 5 µM | cell-based MDM2 ubiquitination luciferase reporter, 2 h; 0 = plate control, 100 = twice control, blank-subtracted | Q00987 | 210,000 compounds, 0.11% hits;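 active means signal enhancement of 30% or more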;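 further: luminescence tracks abundance of the self-degrading MDM2-luciferase fusion protein; higher signal means inhibition of MDM2 E3 ligase activity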
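Material: stable MDM2–luciferase fusion reporter cells / Quantity: 2000 cells/well / Dosing: single 5 µM compound dose, 0.2% final DMSO / Buffer or medium: DMEM / Schedule: 4 h cell settling then 2 h compound exposure, 37 °C / Detection: luminescence with SteadyLite reagent, 15 min at room temperature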
S1P4 ag = human S1P4 receptor agonism. activation, % at 4.98 µM. O95977. 220,000 compounds, 0.35% hits. AID 1509. S1P4-expressing cell line, agonist reporter assay; in the data active means activation above about 11%;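 further: 0% = DMSO vehicle and 100% = reference agonist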
* = called active by the depositor; / = not tested or not shown.

SMILES	S1P4 antagonist	S1P3 antag	L major viab	Mdm2 ligase inh	S1P4 ag
O=C(Nc1nc(-c2ccccn2)cs1)C1CC1	-3.8	-15.2	86.2*	-4.8	3.4
CCN(CC)S(=O)(=O)c1ccc2c(c1)nc(CCC(=O)OCC(=O)Nc1cc(OC)cc(OC)c1)n2C	-10.7	-7.1	63.7*	-9.1	-0.1
Cn1c(SCC(=O)NCCc2ccccc2)nc2c([nH]c3ccccc32)c1=O	-4.8	-4.3	93.4*	-8.6	-1.6
O=C(Nc1ccc2c(c1)ncn2-c1ccccc1)c1ccco1	4.4	28.2	-1.2	-5.1	1.7
O=C(Nc1ccc(Cl)cc1)N1CCSCC1	4.1	/	1.4	7.6	-2.9
Cn1c(-c2ccc3c(c2)OCO3)cnc1NCc1cccc(O)c1	-2.5	7.7	62.8*	2.1	1.8
CCN(CC)c1ccc(S(=O)(=O)N(CC)CC)cc1NC(=O)C1CCCC1	-12.2	-12.2	61.0*	0.2	0.3
COc1ccc(CCN2CC(C(=O)NC3CCCCC3)CC2=O)cc1OC (stereo unspecified)	-2.6	3.1	-13.8	-6.6	0.4
CCN1C(=O)/C(=C/C2=Cc3ccccc3OC2C)SC1=S (stereo unspecified)	-12.8	-4.6	/	/	-0.7
CCCc1[nH]nc2c1C(c1ccncc1)C(C#N)=C(N)O2 (stereo unspecified)	-2.0	8.9	-4.3	-15.6	-1.1
CCOc1cc(/C=N/NC(=O)c2cccc([N+](=O)[O-])c2)ccc1OS(=O)(=O)c1ccccc1	-14.4	/	78.3*	8.2	2.0
COc1ccc(-c2cc3nc4c(c(N5CCC6(CC5)OCCO6)n3n2)CCCC4)cc1	/	40.7	/	/	/
COC(=O)c1nn(-c2ccc(Cl)cc2)c(=O)cc1Sc1ccccn1	-3.6	/	-4.3	-9.3	0.6
Cc1ccc(S(=O)(=O)c2ccc(Cl)cc2)cc1S(=O)(=O)N1CCN(C)CC1	-11.4	/	99.2*	0.4	2.3
COc1ccccc1CNC(=O)COC(=O)CCC(=O)c1cccs1	2.5	-9.6	-5.6	-3.8	-1.6
CC(=O)CC1(OC(C)=O)C(=O)N(C)c2ccccc21 (stereo unspecified)	17.7	-26.3	97.1*	-7.1	-0.1
CC(C)c1ccc(/C=C2\NC(=S)N(Cc3cccnc3)C2=O)cc1	6.1	-6.0	8.2	-7.8	-0.7
Brc1cc2c(cc1/C=N/Nc1nc(N3CCCCC3)nc(N3CCCCC3)n1)OCO2	-10.1	6.6	67.0*	-11.7	-2.7
COc1ccc(N(Cc2ccco2)C(=O)c2ccccc2F)cc1OC	-3.5	8.4	59.0*	2.4	0.2
CNCCCOc1cc(C)cc(C)c1C	-4.5	-19.8	7.4	-12.0	0.3
CS(=O)(=O)Cc1cc(N2CCCC2)nc(-c2ccccc2)n1	-4.0	-25.3	60.9*	-29.3	0.9
CCOCCCNC(=O)COc1ccc(OC)cc1	12.7	/	-6.7	/	0.0
O=[N+]([O-])c1ccc(NC2CCCC2)cc1	-2.0	13.9	42.7	-10.3	-2.4
CCCCCCCCCOC(=O)C[n+]1csc(CCO)c1C	-7.9	/	97.9*	-12.2	-2.0
Cc1ccc(C(=O)c2ccc([N+](=O)[O-])cc2)cc1	3.8	/	-6.8	-19.6	1.0
SMILES	S1P4 antagonist	S1P3 antag	L major viab	Mdm2 ligase inh	S1P4 ag
CCc1ccc(Nc2nnc(SCC(=O)Nc3cccnc3Cl)s2)cc1	-15.5	-0.6	90.1*	-21.4	7.6
COc1ccc(/C=N/Nc2nc(N3CCCC3)nc(N3CCCC3)n2)cc1	-25.6	-8.0	62.7*	-5.7	0.0
CCC(=O)c1c(NCCc2ccccc2)cc(C)oc1=O	2.4	-4.6	-1.6	-1.6	-1.6
O=C(Cn1ccc([N+](=O)[O-])n1)Nc1ccccn1	4.3	-13.7	5.0	-9.7	-0.7
C=CCN1C(=O)C2C3CC(=O)C(c4ccccc43)C2C1=O (stereo unspecified)	-8.8	1.0	2.9	2.7	1.1
CCN1CCN(CCCNC(=O)c2ccc3c(c2)NC(=O)c2ccccc2S3)CC1	4.3	-16.2	-6.4	-5.6	-1.4
CC(=O)c1cccc(NC(=S)NC(=O)c2ccc(Cl)cc2)c1	-3.3	5.5	-5.9	-1.4	0.6
COc1ccc(NC(=O)Cc2ccc(C)cc2)c([N+](=O)[O-])c1	-4.2	0.6	90.7*	-9.1	0.2
O=[N+]([O-])c1ccc(N2CCN(c3nc(-c4ccc(Cl)cc4)cs3)CC2)cc1	-15.2	/	97.7*	-9.9	-2.2
COc1cc(OC)cc(C(=O)NCCC(=O)NCCc2ccc(OC)c(OC)c2)c1	-9.4	-3.3	56.8*	-14.1	0.1
COC(C#CCCN(C)C)(c1ccccc1)c1ccccc1	-11.4	3.3	99.6*	2.7	0.9
CC(=O)c1c(C)oc2ccc(N(C(C)=O)S(=O)(=O)c3cccc4cccnc34)cc12	-10.8	6.3	/	-8.0	0.4
C=CCNCCOc1ccccc1-c1ccccc1	-14.0	13.2	17.5	-10.6	0.5
C=CCNCC#CCOc1ccc(OC)cc1	-3.7	/	98.9*	-10.1	1.1
O=C(NCc1cccnc1)C(=O)NCC(c1ccco1)N1CCN(c2ccccc2F)CC1 (stereo unspecified)	-21.6	-4.3	55.9*	-3.3	1.5
Cc1ccc(-n2cc(CNC(C)c3cnn(C)c3)c(-c3ccc(F)cc3)n2)cc1 (stereo unspecified)	-3.6	-2.5	38.0	-5.7	3.8
COc1ccc(NC(=S)N(CCCN2CCN(C)CC2)Cc2cccs2)cc1	-6.1	-13.7	4.1	-5.0	0.2
COc1cccc(CNCCc2c[nH]c3ccccc23)c1OCc1ccccc1	-2.8	-1.9	98.6*	-20.5	-3.5
CC1CCN(CC(O)COc2ccc(F)cc2)CC1 (stereo unspecified)	-23.6	-3.2	29.7	-9.9	-2.9
CCOc1ccc(C(=O)NCCC2=CCCCC2)cc1OCC	-0.1	-7.0	0.7	-38.6	-1.1
CCn1c2ccccc2c2cc(NC(=O)CSc3nnc(-c4cccc(C)c4)o3)ccc21	-14.5	/	92.0*	-7.0	1.6
O=C(CN1C(=O)C2C3C=CC(C3)C2C1=O)N1CCc2ccccc2C1 (stereo unspecified)	-4.0	-15.4	1.5	5.0	-2.8
CCCCn1c(-c2ccccc2)cnc1SCC(=O)NCCc1ccc(OC)c(OC)c1	-6.5	/	66.3*	5.2	-0.9
CSCCC(NC(=O)c1ccc(Br)cc1)C(=O)O (stereo unspecified)	3.2	-26.9	79.6*	18.3	-0.4
